This note sets out measurements from paper PMC10685179 (RSC Advances, 2023).

The test system of test [1] is C. albicans KA205. Put plainly: Agar well-diffusion, inhibition zone. Type of test: cell-based, Candida albicans. As to conditions: Candida albicans, KA205, read-out: Average diameter of inhibition zone (ZI). A digest of the protocol:
(§1)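 Clinical MDR isolates from complicated UTI patients. Suspensions were made in Tryptic Soya and Sabouraud broths from subcultures on Tryptic Soya and Sabouraud agar plates. Agar well diffusion followed CLSI guidelines, with test compounds applied at 10 μM in DMSO. Fosfomycin and fluconazole were positive controls and DMSO the negative control. Zone diameters were read in mm, in triplicate.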
(In general: In agar diffusion tests the substance spreads into inoculated agar from a disc or well.)

Test [2] deals with P. mirabilis KA320. Put plainly: Broth microdilution MIC and MBC. Type of test: cell-based. The following applies: Proteus mirabilis. A general note: Dilution methods test growth across graded concentrations, often in twofold steps.
The test system of test [3] is E. faecalis KA247. As to the kind of experiment: Agar well-diffusion, inhibition zone. The following applies: Enterococcus faecalis, KA247, read-out: Average diameter of inhibition zone (ZI). Type of test: cell-based, Enterococcus faecalis. A digest of the protocol:
as §1

The subject of test [4] is S. aureus KA112. As to the kind of experiment: Broth microdilution MIC and MBC. As to conditions: Staphylococcus aureus. Type of test: cell-based.
The subject of test [5] is E. faecalis KA247. As to the kind of experiment: Broth microdilution MIC and MBC. The following applies: Enterococcus faecalis, KA247, 24 h. It counts as cell-based.
The subject of test [6] is S. aureus KA112. Put plainly: Agar well-diffusion, inhibition zone. It counts as cell-based, Staphylococcus aureus. The following applies: Staphylococcus aureus, KA112, read-out: Average diameter of inhibition zone (ZI). A digest of the protocol:
as §1

In another test the test system is bacterial isolates. As to the kind of experiment: Broth microdilution MIC/MBC, bacterial panel. Type of test: cell-based. As to conditions: pyrrole 6b versus thiophene 6a; bacteria.
Test [7] deals with C. albicans KA205. As to the kind of experiment: Broth microdilution MIC and MFC. Type of test: cell-based. The following applies: Candida albicans; for MIC: KA205, 24 h; for MFC: KA205, read-out: MFC/MIC.
For test [8], the system named is C. tropicalis KA205. Put plainly: Agar well-diffusion, inhibition zone. It counts as cell-based, Candida tropicalis. As to conditions: Candida tropicalis, KA205, read-out: Average diameter of inhibition zone (ZI). A digest of the protocol:
as §1

Test [9] has as its system C. tropicalis KA205. As to the kind of experiment: Broth microdilution MIC and MFC. Type of test: cell-based. The following applies: Candida tropicalis; for MIC: KA205, 24 h; for MFC: KA205, read-out: MFC/MIC.
For test [10], the system named is E. coli KA780. As to the kind of experiment: Agar well-diffusion, inhibition zone. Type of test: cell-based, Escherichia coli. The following applies: Escherichia coli, KA780, read-out: Average diameter of inhibition zone (ZI). A digest of the protocol:
as §1

The test system of test [11] is P. mirabilis KA320. Put plainly: Agar well-diffusion, inhibition zone. Type of test: cell-based, Proteus mirabilis. The following applies: Proteus mirabilis, KA320, read-out: Average diameter of inhibition zone (ZI). A digest of the protocol:
as §1

For test [12], the system named is E. coli KA780. As to the kind of experiment: Broth microdilution MIC and MBC. Type of test: cell-based. The following applies: Escherichia coli.
The test system of test [13] is fungal isolates. As to the kind of experiment: Broth microdilution MIC/MFC, fungal panel. It counts as cell-based.
Test [14] relates to fungal isolates. As to the kind of experiment: Agar well-diffusion, inhibition zone, fungal panel. It counts as cell-based. A digest of the protocol: as §1
For test [15], the system named is MDR bacterial and fungal isolates. Put plainly: Broth microdilution MIC/MBC/MFC, whole panel. As to conditions: bactericidal/fungicidal if MBC or MFC not greater than four times the MIC. It counts as cell-based.
In test [16] the test system is fungal isolates. As to the kind of experiment: Time-kill kinetics, fungal isolates. Type of test: cell-based. As to conditions: at MIC. A digest of the protocol: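 Untreated organisms served as controls. Bacteria were sampled at 0, 2, 4, 6, 8, 12, 18 and 24 h, and fungi at 0, 2, 4, 6, 8, 18, 24 and 48 h. Counts were made by plate count and plotted as log10 CFU mL−1 versus time.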

A further test has as its system E. coli Kam3-AcrB. Put plainly: Ethidium bromide. It counts as cell-based. The following applies: phosphonates 0.06 to 2 μg mL^−1; PaβN 20 μg mL^−1. A digest of the protocol: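 E. coli Kam3-AcrB (pSYC plasmid encoding AcrB) was grown to mid-log phase in TS broth and pelleted at 5000×g for 5 min at 4 °C. Cells were washed twice in PBS pH 7.4 and adjusted to OD600 ≈0.5. Cells were treated with phosphonates (0.06–2 μg mL−1) or 0.1% DMSO for 12 h, then combined with EtBr, 25 mM glucose (final) and PaβN 20 μg mL−1. Fluorescence was read over 38 min, […], as RFU.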

Values after ≈ are worked out from the molar mass of the structure shown. Residues, ends and D or L forms follow the SMILES beside them. *: point of attachment. βNA = c1ccc2cc(N*)ccc2c1

In the case of `O=[N+]([O-])c1ccc(-c2nn(-c3ccccc3)c3sc(NC(c4ccc[nH]4)P(=O)(Oc4ccccc4)Oc4ccccc4)nc23)cc1` (centres unmarked) [Compound 6b, Diphenyl(((3-(4-nitrophenyl)-1-phenyl-1H-pyrazolo[4,3-d]thiazol-5-yl)amino)(1H-pyrrol-2-yl)methyl)phosphonate], the zone of inhibition (commonly the size of the clear area around the sample on an inoculated plate) at 10 µM with C. albicans KA205 [1] was found to be 21 ± 0.91 mm; in the test on E. faecalis KA247 [3], 22 ± 0.55 mm; in the test with S. aureus KA112 [6], 23 ± 0.77 mm; in the test with C. tropicalis KA205 [8], 21 ± 0.7 mm; in the test on E. coli KA780 [10], 24 ± 0.86 mm; with P. mirabilis KA320 [11], 22 ± 0.12 mm. For the same compound, the MIC (commonly the lowest concentration that inhibits growth of the organism) was 0.25 µg/mL (≈ 0.385 µM) in the test on P. mirabilis KA320 [2] (KA320, 24 h); 0.125 µg/mL (≈ 0.193 µM) with S. aureus KA112 [4] (KA112, 24 h); 0.25 µg/mL (≈ 0.385 µM) with E. faecalis KA247 [5]; 0.25 µg/mL (≈ 0.385 µM) in the test with C. albicans KA205 [7]; 0.5 µg/mL (≈ 0.771 µM) in the test with C. tropicalis KA205 [9]; 0.125 µg/mL (≈ 0.193 µM) against E. coli KA780 [12] (KA780, 24 h). For the same compound, the MBC came out at 1 µg/mL (≈ 1.54 µM) with P. mirabilis KA320 [2] (KA320, read-out: MBC/MIC); 0.5 µg/mL (≈ 0.771 µM) with S. aureus KA112 [4] (KA112, read-out: MBC/MIC); 0.5 µg/mL (≈ 0.771 µM) with E. coli KA780 [12] (KA780, read-out: MBC/MIC). Also, in the test with bacterial isolates, the “higher activity by MIC” value is given as around 8 folds. For the same compound, the MFC with C. albicans KA205 [7] and in the test with C. tropicalis KA205 [9] was 1 µg/mL (≈ 1.54 µM) each time.

Turning to `OC(Cn1cncn1)(Cn1cncn1)c1ccc(F)cc1F` [FCA, fluconazole, reference compound], the zone of inhibition at 10 µM was 17 ± 0.99 mm in the test with C. albicans KA205 [1], 17 mm with fungal isolates [14] and 17 ± 0.15 mm with C. tropicalis KA205 [8]. The MFC in the test with fungal isolates [13] worked out at 2 µg/mL (≈ 6.53 µM); in the test on C. albicans KA205 [7] it was 1 µg/mL (≈ 3.27 µM); in the test with C. tropicalis KA205 [9], 0.5 µg/mL (≈ 1.63 µM). In addition, the MIC against C. albicans KA205 [7] was 2 µg/mL (≈ 6.53 µM); with C. tropicalis KA205 [9], 4 µg/mL (≈ 13.1 µM). Further, the bactericidal/fungicidal effect result in test [15] is “bactericidal and fungicidal activities”. The “time of maximum killing rate / maximum reduction in cell counts” value in the test with fungal isolates [16] amounted to 48 h.

As to `NC(N)=NCCC[C@H](NC(=O)[C@@H](N)Cc1ccccc1)C(=O)Nc1ccc2ccccc2c1` [PAβN] (H-Phe-Arg-βNA), the EtBr accumulation entry in the test with E. coli Kam3-AcrB is given as “increases the accumulation of EtBr”.
